{"source": "paper PMC7385434", "about": "(Science Advances, 2020)", "key": {"tumor growth": {"test_system": "tumor growth", "settings": "sunitinib at a dose of 8.75 mg/kg; cited from earlier work"}, "MDA-MB-231 tumor": {"test_system": "MDA-MB-231 tumor", "experiment": "In vivo and ex vivo fluorescence imaging of tumor accumulation and retention", "parameters": "species or system mouse", "settings": "200 μM, n = 3", "how_it_was_run": "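MDA-MB-231-bearing BALB/c nude mice received test nanoparticles (200 μl, 200 μM) i.v.; peptide-only NPs and PBS served as controls. Whole-body fluorescence (ex 500 nm, em 520 nm) was imaged at 4, 12, 24, 48 and 72 h. At 72 h, heart, liver, spleen, lung, kidney and tumor were excised for ex vivo fluorescence imaging. Groups had three to four mice.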"}, "[1]": {"experiment": "Particle size and morphology by TEM and DLS", "assay_type": "physicochemical", "how_it_was_run": "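Nanoparticles were formed by quick injection of a 4.0 mM DMSO peptide stock into water (0.5:99.5 v/v), giving 20 μM. They were incubated with CD105 (0.25 μg/ml) for 0, 4 and 8 h, with BSA or no protein as controls. TEM: drops sat on copper mesh 15 min, were blotted, stained 15 min with uranyl acetate, water-washed, air-dried and imaged at 200 kV. DLS was run at 0 and 8 h.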"}, "HUVECs": {"test_system": "HUVECs", "experiment": "CCK-8 cytotoxicity assay, HUVECs", "assay_type": "cell-based, human", "settings": "CCK-8, 24 hours, 10-80 μM, n = 4"}, "MCF-7 cells": {"test_system": "MCF-7 cells", "experiment": "CCK-8 cytotoxicity assay, MCF-7 cells", "assay_type": "cell-based, human", "settings": "CCK-8, 24 hours, 10-80 μM, n = 4"}, "[2]": {"test_system": "MDA-MB-231 xenografted tumor", "experiment": "Blood oxygen saturation", "assay_type": "in vivo, mouse", "settings": "4 hours after i.v. injection, 200 μl, 200 μM; n = 30 slices", "how_it_was_run": "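MDA-MB-231 tumor-bearing BALB/c mice were anesthetized with isoflurane in a glass box. Test nanoparticles (200 μl, 200 μM) were given i.v.; peptide-only NPs and PBS (200 μl) served as controls. Multispectral optoacoustic tomography read Hb at 715 nm and HbO2 at 850 nm before and 4 h after injection. 3D maps were built from 30 2D slices at 0.1 mm steps. Data are means ± SD; unpaired two-tailed t test.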"}, "[3]": {"experiment": "Safety: body weight and H&E of normal tissues during therapy", "assay_type": "in vivo, mouse", "how_it_was_run": "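MDA-MB-231-bearing mice were randomized into three groups of three to four. They received test nanoparticles i.v. (200 μl, 200 μM; 2.4 mg/kg) every other day, with peptide-only NPs and PBS as controls. Body weight and tumor volume were recorded every other day. Normal tissues were fixed overnight in 4% paraformaldehyde/PBS, paraffin-embedded, sectioned, H&E-stained and examined by light microscopy.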"}, "[4]": {"experiment": "Safety for blood circulation: platelet activity, thrombin, platelet numbers", "assay_type": "in vivo, mouse", "settings": "tumor-bearing mice, i.v. 200 μl, 200 μM, up to 5 days", "how_it_was_run": "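Tumor-bearing mice received test nanoparticles (200 μl, 200 μM) i.v. Blood was drawn into 3.8% sodium citrate at 0, 1, 4, 24 and 120 h. Platelet-rich plasma was obtained by mixing blood with an equal volume of 2% paraformaldehyde in PBS for 30 min, then centrifuging at 1000 rpm for 10 min. P-selectin was measured by flow cytometry after 30 min with FITC anti-P-selectin mAb. Thrombin was measured by ELISA; platelet counts by flow cytometry.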"}, "[5]": {"settings": "in vivo fluorescence at 4, 12, 24, 48, 72 hours after i.v. 200 μl"}}}
{"molecule": "CCN(CC)CCNC(=O)c1c(C)[nH]c(/C=C2\\C(=O)Nc3ccc(F)cc32)c1C", "note": "[sunitinib]", "values": [{"measurement": "tumor growth inhibition", "setting": "tumor growth", "result": 32, "unit": "%"}]}
{"molecule": "BP-AHKHVHHVPVRL [BA NPs]", "values": [{"measurement": "tumor fluorescence at 72 hours", "setting": "MDA-MB-231 tumor; in vivo fluorescence after i.v. 200 μl", "result": "almost disappeared"}]}
{"molecule": "BP-FFVLK-AHKHVHHVPVRL [pNPs]", "values": [{"measurement": "size during incubation with CD105 (TEM)", "setting": "[1]; 20 μM with CD105 0.25 μg/ml in water, pNPs at start, apNFs at 4 hours", "result": "30.6 ± 7.1", "unit": "nm"}, {"measurement": "size by DLS before incubation with CD105", "setting": "[1]; 20 μM, 0 hours, multidisperse after CD105 incubation 8 hours", "result": 31.6, "unit": "nm"}, {"measurement": "diameter (TEM and DLS)", "setting": "[1]; 20 μM, H2O:DMSO = 99.5:0.5 v/v, freshly prepared", "result": "23.1 ± 5.8", "unit": "nm"}, {"measurement": "stability of nanoparticles in water", "setting": "[1]; 20 μM, water with 0.5% DMSO, without CD105, 0 and 8 h, CD, FT-IR, TEM", "result": "stable"}, {"measurement": "diameter after incubation with BSA in place of CD105", "setting": "[1]; bovine serum albumin replacing CD105, remained particulate", "result": "29.5 ± 5.3", "unit": "nm"}, {"measurement": "concentration showing good biocompatibility (cell viability)", "setting": "HUVECs", "result": "below 50 μM"}, {"measurement": "concentration showing good biocompatibility (cell viability)", "setting": "MCF-7 cells", "result": "below 50 μM"}, {"measurement": "decrease in sO2 in tumors compared with before injection", "setting": "[2]", "result": 33.8, "unit": "%"}, {"measurement": "persistence of fluorescence in tumor", "setting": "MDA-MB-231 tumor; [5]", "result": 72, "unit": "h"}, {"measurement": "time up to which artificial clots continuously accumulated in tumor", "setting": "MDA-MB-231 tumor; [5]", "result": 24, "unit": "h"}, {"measurement": "acute systemic toxicity by body weight", "setting": "[3]; i.v. 200 μM, 200 μl every other day, body weight every other day", "result": "did not induce acute systematic toxicity"}, {"measurement": "cell necrosis in other (non-tumor) tissues, H&E", "setting": "[3]; tissues harvested 15 d after treatment", "result": "not observed"}, {"measurement": "change in plasma thrombin generation", "setting": "[4]; ELISA", "result": "did not induce obvious changes"}, {"measurement": "change in circulating platelet numbers", "setting": "[4]; flow cytometry", "result": "did not induce obvious changes"}, {"measurement": "change in platelet activity (P-selectin-positive platelets)", "setting": "[4]; flow cytometry", "result": "did not induce obvious changes"}]}
